Assay results reported in ChEMBL document CHEMBL1143402 (PLoS Med, 2006).

Key:
[1] = test system: Mycobacterium tuberculosis; test: Inhibition of fatty acid synthesis in Mycobacterium bovis BCG after 60 mins; assay type: functional, organism-based; conditions: variant bovis BCG, 1 h
Method in brief: (§1)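 M. bovis BCG culture incubated with compound or DMSO plus 2-^14C acetate at 37 °C for 60 min. Cells saponified with KOH/methanol, acid-extracted into hexane, methyl-esterified. Fatty and mycolic acid subclasses separated by two-solvent TLC (n = 3) and quantified by phosphorimaging as % of control.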

[2] = test system: Mycobacterium tuberculosis; test: Inhibition of alpha-mycolic acid synthesis in Mycobacterium bovis BCG after 60 mins; assay type: functional, organism-based; conditions: variant bovis BCG, 1 h; method in brief: as §1

Structure (SMILES) | IC50 [1] [µg/mL] | IC50 [2] [µg/mL]
C[C@]1(COc2ccc(N3CCC(Oc4ccc(OC(F)(F)F)cc4)CC3)cc2)Cn2cc([N+](=O)[O-])nc2O1 | > 0.25 | > 0.25
NNC(=O)c1ccncc1 [ISONIAZID] | > 4 | –
